Screening results from PubChem.
F508del corr: F508del CFTR correction, initial screen, CFBE line, single point; CFBE cells, YFP halide quenching; stimulated with forskolin plus potentiator P3; % fluorescence drop versus neutral controls; actives 0.36% (n = 350,000); AID 720511, 2013; activity (quench increase), % at 7.58 µM;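 active means mean added fluorescence quench of at least 8% versus neutral control, with both replicates also reaching 8%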;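 further: cells transiently co-express mutant CFTR-F508del with the halide-sensitive YFP; corrector assay measuring rescue of mutant channel to the surface after 24 h compound exposure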
E-sel inducer: E-selectin induction in HUVECs, primary screen, imaging, HUVEC, immunofluorescence imaging, single point. normalized: neutral wells 0, TNF-alpha wells 100. activation, % at 7.58 µM. actives 0.37% (n = 260,000). AID 686992, 2013;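 active means mean E-selectin-positive cell signal at least 10% of the positive control, reached in at least 60% of replicates, without over 20% cell loss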
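System: HUVEC / Compound: single concentration / Signal: immunofluorescence imaging / Read-out: percent E-selectin-positive cells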
DENV2 CPE: inhibitors of DENV2 cytopathic effect, primary screen, cell-based, plate reader, single concentration. DENV2-infected cells, cytopathic effect rescue. actives 1.7% (n = 350,000). CPE inhibition, % at 9.99 µM; in the data active means CPE inhibition above about 20%, passing the limit was not always enough; tested in BHK-21 cells;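 further: 0% = median of neutral control wells and 100% = median of positive control wells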
INS-1E GSIS act: GLuc luminescence reporter in INS-1E cells, primary screen for activators of glucose-dependent secretion of insulin. INS-1E GLuc reporter insulin secretion, 2-3 h. activation, % at 16.6 µM. actives 0.61% (n = 370,000). AID 743287, 2014;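 active means lowest replicate activation of at least 40%, so every replicate reaches that level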;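 further: 0% = median of neutral control wells and 100% = median of IBMX positive control wells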
ERAP1 HTS inh: human ERAP1 aminopeptidase inhibitors, primary screen, biochemical, single point, plate reader; AID 652197, 2013; actives 0.15% (n = 340,000); Endoplasmic reticulum aminopeptidase 1 (Homo sapiens), Q9NZ08; recombinant ERAP1, Leu-AMC fluorescence, 60 min; inhibition, % at 10.7 µM;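 active means mean replicate inhibition of at least 30%, or all replicates individually reaching that 30% level; inactive means mean below 30% and not every replicate reaching it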;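 further: 0% = neutral control wells and 100% = L-leucinethiol positive control wells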
Target sequence (Q9NZ08 whole entry, looked up): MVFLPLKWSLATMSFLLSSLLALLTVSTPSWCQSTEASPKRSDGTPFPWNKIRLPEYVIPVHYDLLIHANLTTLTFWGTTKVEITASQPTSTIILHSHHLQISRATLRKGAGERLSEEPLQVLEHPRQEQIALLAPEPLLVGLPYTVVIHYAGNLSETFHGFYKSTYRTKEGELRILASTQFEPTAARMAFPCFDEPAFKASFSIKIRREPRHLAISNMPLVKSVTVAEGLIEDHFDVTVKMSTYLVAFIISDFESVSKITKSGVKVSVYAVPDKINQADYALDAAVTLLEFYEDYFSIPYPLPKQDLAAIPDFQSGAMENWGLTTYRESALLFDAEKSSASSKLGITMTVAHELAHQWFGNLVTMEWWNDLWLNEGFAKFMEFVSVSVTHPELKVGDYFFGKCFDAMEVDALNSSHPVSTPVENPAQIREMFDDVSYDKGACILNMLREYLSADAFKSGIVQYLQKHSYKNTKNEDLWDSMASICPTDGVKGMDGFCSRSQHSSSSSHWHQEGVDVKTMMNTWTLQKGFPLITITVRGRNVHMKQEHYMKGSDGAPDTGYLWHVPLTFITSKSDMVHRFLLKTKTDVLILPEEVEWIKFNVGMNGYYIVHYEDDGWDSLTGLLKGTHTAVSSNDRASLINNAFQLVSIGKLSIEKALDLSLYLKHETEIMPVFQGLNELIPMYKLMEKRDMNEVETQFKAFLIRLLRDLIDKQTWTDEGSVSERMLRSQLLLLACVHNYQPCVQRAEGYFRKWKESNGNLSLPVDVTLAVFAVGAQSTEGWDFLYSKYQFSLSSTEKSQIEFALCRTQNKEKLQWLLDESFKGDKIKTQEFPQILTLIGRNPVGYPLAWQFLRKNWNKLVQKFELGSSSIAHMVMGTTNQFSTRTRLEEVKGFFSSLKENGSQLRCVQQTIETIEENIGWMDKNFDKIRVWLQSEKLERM
miR-122 sensor: miR-122 Renilla sensor signal increase in Huh7, primary screen, miR-122 inhibitor project, cell-based, single point, plate reader | Huh7 miR-122 Renilla luciferase sensor, 48 h; neutral wells = 0, positive control = 100 | activation (reporter increase), % at 12.5 µM | actives 0.3% (n = 340,000);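 active means mean replicate activation score at least 90 and every replicate individually at or above 90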;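 further: higher luciferase means less miR-122 activity so hits act as miR-122 inhibitors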
The depositor's hits bear a star; / = no result given; ! = not confirmed by another sample; [ ] = another dose, or the depositor's remark. Rows were chosen to be rich in hits. Some 2.6% of all compounds tested hit in one or more screens of this group.

SMILES	F508del corr	E-sel inducer	DENV2 CPE	INS-1E GSIS act	ERAP1 HTS inh	miR-122 sensor
CC=Cc1ccc2n(c1=O)C[C@@H]1[C@@H](CO)[C@H](C(=O)NCC3CC3)N(C(=O)CC3CC3)[C@H]21 (mixture of isomers)	-0.5	-0.2	-10.6	3.2	-1.0	-3.4[16.7 µM]
CCCCNC(=O)c1onc(CSc2ccccc2)c1C(=O)NCCCC	0.9	-0.1	1.8	-1.6	1.9	0.9
C[C@H](CO)N1C[C@H](C)[C@@H](CN(C)Cc2ccc3c(c2)OCO3)Oc2ccc(NC(=O)C3CC3)cc2CC1=O	3.5	-5.4	-0.2	-2.1	1.3	-2.9[16.7 µM]
CC1C(=O)N(Cc2cn(CC3CCCCC3)nn2)CCS(=O)(=O)N1Cc1ccc(-c2ccc(Cl)cc2)cc1 (stereo not drawn)	/	/	/	/	/	-5.4
O=C(C[C@@H]1CC[C@H]2[C@@H](COC[C@H](O)CN2C(=O)c2ccccc2F)O1)N1CCOCC1	2.6	0.1	-5.5	3.0	-3.3	-0.7[16.7 µM]
C[C@H](CO)N1C[C@H](C)[C@H](CN(C)S(=O)(=O)c2cn(C)cn2)Oc2c(NC(=O)CCCCCC(=O)Nc3ccccc3N)cccc2C1=O	-3.7	-3.2	-4.8	0.2	0.1	/
CCC(C)(C)C1CCc2[nH]nc(C(=O)NCc3ccccn3)c2C1 (stereo not drawn)	-0.3	-0.1	77.0*	6.8	-1.5	/
COc1ccc2[nH]c3c(c2c1)CCN1C(=O)C(CC(=O)NCc2ccco2)C[C@H](C(=O)N2CCCCC2)[C@@]31C (stereo partly drawn)	-2.1	-0.2	-4.9	-4.1	-0.9	-3.4
Nc1nc2ccc(Cl)cc2cc1C(=O)NCCc1ccc(Cl)cc1Cl	1.1	-0.2	19.2	62.0*	0.1	/
C[C@@H]1CN([C@H](C)CO)C(=O)Cc2cc(NC(=O)Nc3ccc(C(F)(F)F)cc3)ccc2O[C@@H]1CN(C)C(=O)Nc1ccccc1	2.2	0.2	-9.2	4.1	0.3	20.1[16.7 µM]
COC(=O)c1ccccc1-c1c2ccc(=N)cc-2oc2cc(N)ccc12	61.5*	/	0.2	-28.0	8.9	0.9
Cc1cnc(NC(=O)c2ccc3c(c2)OCCO3)s1	9.0*	/	-2.2	1.6	1.6	14.9
CC1=C(C(=O)N(C(C)C)C(C)C)CC(CC(=O)NC2CCCCC2)C(=O)N1CCCN1CCCC1=O (stereo not drawn)	3.6	-0.2	3.1	/	-4.6	-4.7
CNC[C@H]1Oc2ccc(NS(=O)(=O)c3ccc(OC)cc3)cc2CC(=O)N([C@@H](C)CO)C[C@H]1C	-0.9	-2.1	2.9	-4.9	-1.4	-8.2[16.7 µM]
O=C(CSc1ccccn1)Nc1cccc2ccccc12	-0.6	0.2	-3.4	/	87.8*	2.9
Cc1ccc(NCc2nnc(SCC(=O)NNC(=O)Cc3ccccc3)n2C)cc1	1.1	-0.1	2.8	-0.2	-0.3	16.3
C[C@@H]1CCCCO[C@H](CN(C)Cc2ccc(Cl)c(Cl)c2)[C@@H](C)CN([C@@H](C)CO)C(=O)c2cc(NS(=O)(=O)c3ccc(F)cc3)ccc2O1	5.6	-0.1	30.9*	-7.6	-0.9	/
O=c1[nH]c(=O)c2[nH]c(=S)n(-c3ccccc3)c2[nH]1	1.0	0.0	3.0	29.7	36.9*	/
CCCNC(=O)N(C)C[C@@H]1Oc2cc(C#CCC(C)C)ccc2S(=O)(=O)N([C@@H](C)CO)C[C@H]1C	4.1	0.2	35.7*	-29.9	1.0	21.1[16.7 µM]
CCC(=O)N1CC(=O)N2[C@H](CO)[C@H](c3ccc(C#CC(C)C)cc3)[C@@H]2C1	/	/	/	-5.5	/	/
CCOC(=O)/C(=C/C=C1\Sc2cc(C)c(C)cc2N1CC)C(C)=O	39.0*	/	/	-23.5	3.9	/
Cc1noc(C)c1NC(=O)N(C)C[C@H]1OCCCC[C@@H](C)Oc2ccc(NC(=O)CCC(F)(F)F)cc2C(=O)N([C@H](C)CO)C[C@@H]1C	-0.2	-0.3	0.5	16.2	2.0	3.3[16.7 µM]
CCCNC(=O)C[C@@H]1CC[C@@H]2[C@@H](COc3ccc(NC(=O)c4ccc(Cl)cc4)cc3C(=O)N2C)O1	-0.4	0.0	-7.5	-3.2	0.7	-2.9[16.7 µM]
CCCC#Cc1ccc2c(c1)O[C@@H](CN(C)C(=O)c1ccccc1)[C@@H](C)CN([C@@H](C)CO)S2(=O)=O	1.3	-0.3	-10.0	-20.9	1.6	-8.7[16.7 µM]
COc1ccc(S(=O)(=O)N2CCC(C(N)=O)(N3CCCCC3)CC2)cc1OC	0.1	/	3.5	71.1*	1.9	0.3
SMILES	F508del corr	E-sel inducer	DENV2 CPE	INS-1E GSIS act	ERAP1 HTS inh	miR-122 sensor
CCCCCc1c(-c2ccc(F)cc2F)ncn1CCc1ccccc1OC	1.9	0.0	10.3	104.2*	-1.4	/
COc1cc(F)cc(-c2ccc3c(c2)c(-c2cccs2)c(-c2cc(OC)cc(OC)c2)n3C)c1	-0.6	0.2	77.8*	-4.5	-3.7	2.6
O=C(Nc1cccnc1Cl)C1=NN(c2ccccc2)C(=O)CC1	3.2	/	4.7	47.7*	-2.5	-5.2
CC1Cc2cc(S(=O)(=O)NCCc3ccccc3)ccc2N1C(=O)C1CC1 (stereo not drawn)	-1.4	0.4	2.2	-16.9	0.3	132.0*
COc1ccc(OCC(=O)OCC(=O)Nc2ccc3[nH]c(=O)[nH]c3c2)cc1	-0.9	/	12.2	7.8	1.7	/
CN1CCN(C(=O)C[C@@H]2CC[C@@H]3[C@H](COC[C@@H](O)CN3Cc3cccc(Cl)c3)O2)CC1	0.3	0.2	30.8*!	6.4	0.0	-0.2[16.7 µM]
O=C(Nc1ccc2c(c1)OCCO2)c1cccc(C(=O)Nc2ccc3c(c2)OCCO3)c1	-3.8	/	26.0*	-25.9	0.0	/
Cc1ccccc1S(=O)(=O)N1CC[C@@H]2[C@H](CO)N(C)c3ccc(Br)cc3[C@@H]21	0.6	-0.8	-10.3	5.1	/	22.6[16.7 µM]
C[n+]1ccccc1COc1ccc(C(C)(C)C)cc1	/	/	22.7*	/	0.5	/
N#C[C@@H]1[C@@H](c2ccccc2C2=CCCCC2)[C@H](CO)N1C(=O)NC1CCCCC1	-2.3	0.0	-13.3	-5.7	1.3	/
CCCNC(=O)N(C)C[C@@H]1Oc2cc(C#CCC(C)C)ccc2S(=O)(=O)N([C@@H](C)CO)C[C@@H]1C	3.5	-0.2	-1.7	-7.6	2.2	8.4[16.7 µM]
CC(=O)N1[C@H](CN(C(=O)c2ccccc2)C(C)C)[C@@H](c2ccccc2)[C@@H]1CO	-0.2	1.2	-6.6	8.7	-0.3	-5.9[16.7 µM]
C[C@@H]1CN([C@H](C)CO)C(=O)Cc2cc(NS(=O)(=O)c3ccc(Cl)cc3)ccc2O[C@@H]1CN(C)C(=O)Nc1ccccc1	-0.4	0.9	26.8*	-2.2	1.2	3.7[16.7 µM]
CO[C@@H]1CC[C@H]2CCN(C)C(=O)C[C@H](c3ccccc3)CN(C)C(=O)c3cc(C#N)ccc3OC[C@@H]1O2	/	0.1	51.7*	8.3	1.8	/
Cc1noc(C)c1NC(=O)Nc1cccc2c1O[C@H](CN(C)Cc1ccccc1)[C@@H](C)CN([C@H](C)CO)C2=O	-0.4	0.0	0.2	19.3	-4.1	96.5*[16.7 µM]
O=[N+]([O-])c1cccc(-c2nc(-c3ccccc3)c(-c3cccs3)[nH]2)c1	/	/	/	48.3*	/	2.1
